Source: article PMC3899495 (Clinical Pharmacokinetics, 2013)
Where two headings read alike, the source gives them in different places.

Tests used:
[1] = assay type: in vivo, human; details: single 0.4 U/kg s.c., geometric mean (CV %), n = 6; for AUC0–∞ / C max: serum, ELISA
In short: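 Subjects grouped by screening Cockcroft–Gault creatinine clearance. Non-dialysis subjects received one 0.4 U/kg subcutaneous dose (100 U/mL) into a lifted thigh skin fold at 0800 hours. Serum was sampled pre-dose through 120 h. Concentrations were measured by validated sandwich ELISA (mouse anti-human-insulin monoclonal capture, biotinylated mouse monoclonal detection; serum LLOQ 20 pM). Parameters came from individual concentration–time curves; CL/F = dose/AUC0–∞.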

[2] = Tolerability after single dose; assay type: in vivo, human; details: single 0.4 U/kg s.c. dose(s)
In short: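 Adults 18–85 y, BMI ≤40 kg/m2, in five renal-function groups. 0.4 U/kg s.c. into thigh: non-ESRD once; ESRD twice, post-hemodialysis and ~13 h pre-hemodialysis. In-house ≥48 h; follow-up 7–21 days after last dose. Also physical exam, biochemistry, hematology, urinalysis. AEs graded for severity and relationship; severe hypoglycemia = requiring assistance (ADA). Blood glucose sampled to 68 h (ESRD) or 120 h.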

[3] = cited from earlier work
[4] = varying degrees of impaired hepatic function; cited from earlier work
[5] = cited from earlier work; remark: listed apart in the source
[6] = mild renal impairment (CLCR 50–80 mL/min)
[7] = moderate renal impairment (CLCR 30–49 mL/min)
[8] = normal renal function (CLCR >80 mL/min)
[9] = severe renal impairment (CLCR <30 mL/min)

For Insulin degludec, the “CL/F (apparent clearance, dose/AUC0–∞)” value [1, 6] was 19.1 (31) mL/h/kg, the “AUC0–∞” value [1, 6] was 126,096 (49) pmol·h/L and the C max [1, 6] was 3,502 (30) pmol/L. For the same substance, the “CL/F (apparent clearance, dose/AUC0–∞)” value [1, 7] was 20.5 (39) mL/h/kg, the “AUC0–∞” value [1, 7] was 117,646 (32) pmol·h/L and the C max [1, 7] was 3,237 (39) pmol/L. The “CL/F (apparent clearance, dose/AUC0–∞)” value [1, 8] was 22.0 (32) mL/h/kg, the “AUC0–∞” value [1, 8] was 109,472 (26) pmol·h/L and the C max [1, 8] was 3,085 (28) pmol/L. The “CL/F (apparent clearance, dose/AUC0–∞)” value [1, 9] was 18.9 (24) mL/h/kg, the “AUC0–∞” value [1, 9] was 127,268 (28) pmol·h/L and the C max [1, 9] was 3,918 (28) pmol/L. The severe adverse events ([2]; 32 subjects exposed) was “None”, the severe hypoglycemic episodes ([2]; all subjects) was “No severe hypoglycemic episodes” and the “within-subject variability in glucose-lowering effect (AUC values) compared with insulin glargine” value [3] was “four-times lower”. For the same substance, the “effect of impaired hepatic function on ultra-long pharmacokinetic properties” value [4] was “preserved”.

In the case of insulin aspart, the “effect of impaired renal function on pharmacokinetics” value (from here on “effect of impaired renal function”) [5] is given as “reportedly unaffected”.

In the case of insulin detemir, the “effect of impaired renal function” value [5] is listed as “reportedly unaffected”.

In the case of insulin lispro, the “effect of impaired renal function” value ([5]; patients with diabetes) is given as “affect the pharmacokinetics”.

In the case of regular human insulin, the “effect of impaired renal function” value ([5]; patients with diabetes) is listed as “affect the pharmacokinetics”.
